# Measurements published in ChEMBL document CHEMBL5390206, “Ormosianines A-P, Structurally Diverse Quinolizidine Alkaloids with AChE Inhibitory Effects from Ormosia yunnanensis” (J Nat Prod, 2023).
# Assay: Inhibition of AchE in fly head nerve cells using acetylthiocholine iodide as substrate preincubated for 20 mins followed by substrate addition and measured every 30s for 1 hr by DTNB reagent based Ellman's spectrophotometric method
# Details: Diptera, Nerve cell
# Outline: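 Modified spectrophotometric AChE method, with chlorpyrifos and huperzine A run alongside as positive controls.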
row,SMILES,IC50 [µM]
1,C1CC[C@H]([C@]23C[C@@H](C[C@@H]4CCCN[C@H]42)[C@H]2CCCCN2C3)NC1,5.56
2,CC(=O)N1CCCC[C@@H]1[C@]12C[C@H](C[C@@H]3CCCN[C@H]31)[C@H]1CCCCN1C2,8.48
3,O=C1C(CCCO)=C[C@H]2C[C@]1([C@@H]1CCCCN1)CN1CCCC[C@@H]21,1.55
4,C1=C2CCCN3CN4CCCC[C@@H]4[C@]4(C[C@@H]1[C@H]1CCCCN1C4)[C@@H]23,5.23
5,C=CCCN1C[C@@H]2C[C@@H](Cn3c2cccc3=O)C1=O,12.8
6,CN1CCCC[C@H]1[C@@]12C[C@H](C[C@H]3CCCN[C@@H]31)[C@H]1CCCCN1C2,17
7,C=CCCN1C[C@@H]2C[C@@H](CN3C(=O)CCC[C@]23OC)C1=O,15.7
8,C=CCCN1C[C@@H]2C[C@@H](CN3C(=O)CCC=C23)C1=O,20
9,CCOP(=S)(OCC)Oc1nc(Cl)c(Cl)cc1Cl [CHLORPYRIFOS],0.0233
10,CC(=O)O[C@H]1CCN2C[C@@H]3C[C@@H](CN4C(=O)[C@H](O)CC[C@H]34)[C@@H]2C1,9.77
11,C/C=C1\[C@H]2C=C(C)C[C@]1(N)c1ccc(=O)[nH]c1C2 [HUPERZINE A],0.12
12,C=CCCN1C[C@@H]2C[C@@H](CN3C(=O)CC[C@H](O)[C@]23O)C1=O,29.6
13,CC(=O)N1CCCC[C@H]1[C@@]12C[C@@H](C[C@H]3CCCN[C@@H]31)[C@H]1CCCCN1C2,5.65
